According to ChEMBL document CHEMBL2086252, “Syntheses and evaluation of anticonvulsant activity of novel branched alkyl carbamates” (J Med Chem, 2012):
Activity calls are given as the source filed them. The calls are words filed in the database; no cut-off is given here.

Tests used:
Mus musculus [1] = assay: Anticonvulsant activity in albino CF1 mouse assessed as protection against subcutaneous metrazol-induced seizures at 100 mg/kg, ip after 4 hrs; type: functional, organism-based; design: dose 100 mg/kg
Method in brief: (§1)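 Mice dosed ip at 30, 100 or 300 mg/kg, then tested 0.5 h and 4 h after administration in the MES or scMet test. Protection was recorded as animals protected over animals tested. Neurotoxicity was recorded as motor impairment or sedation, as animals affected over animals tested.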

Mus musculus [2] = assay: Anticonvulsant activity in albino CF1 mouse assessed as protection against maximal electroshock-induced seizures at 100 mg/kg, ip after 0.5 hrs; type: functional, organism-based; design: dose 100 mg/kg; method in brief: as §1
Mus musculus [3] = assay: Neurotoxicity in albino CF1 mouse assessed as minimal motor impairment at 300 mg/kg, ip after 0.5 hrs by rotarod test; type: toxicity, organism-based; design: dose 300 mg/kg, route intraperitoneal; settings: in vivo; method in brief: as §1
Rattus norvegicus [4] = assay: Neurotoxicity in pilocarpine-induced status epilepticus Sprague-Dawley albino rat model assessed as minimal motor impairment at 30 mg/kg, ip after 0.25 hr by rotarod test; type: toxicity, organism-based; design: dose 30 mg/kg, route intraperitoneal; settings: in vivo
Method in brief: (§2)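 Rat pilocarpine status epilepticus model: test carbamate given at 0 or 30 min after the first observed Racine stage 3 motor seizure, which marks SE onset. Neurotoxicity was scored within the same model.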

Mus musculus [5] = assay: Anticonvulsant activity in albino CF1 mouse assessed as protection against subcutaneous metrazol-induced seizures at 30 mg/kg, ip after 4 hrs; type: functional, organism-based; design: dose 30 mg/kg; method in brief: as §1
Mus musculus [6] = assay: Neurotoxicity in albino CF1 mouse assessed as minimal motor impairment at 300 mg/kg, ip after 4 hrs by rotarod test; type: toxicity, organism-based; design: dose 300 mg/kg, route intraperitoneal; settings: in vivo; method in brief: as §1
Rattus norvegicus [7] = assay: Protective index, ratio of TD50 for po dosed Sprague-Dawley albino rat by rotarod test to ED50 for po dosed Sprague-Dawley albino rat by maximal electroshock seizures test; type: functional
Method in brief: (§3)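 Protective index calculated as TD50/ED50, with TD50 and ED50 taken from the same species and dosing route.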

[8] = Neurotoxicity in ip dosed Sprague-Dawley albino rat assessed as minimal motor impairment by rotarod test; type: toxicity, organism-based; settings: in vivo
Method in brief: (§4)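 Quantitative testing: rats dosed orally or ip in MES and scMet tests, and mice dosed ip, including the 6 Hz (32 mA) psychomotor seizure test. ED50 and TD50 were reported in mg/kg with ranges in parentheses. Protective index was calculated as TD50/ED50.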

Mus musculus [9] = assay: Anticonvulsant activity in ip dosed albino CF-1 mouse assessed as protection against 6 Hz psychomotor seizure; type: functional; settings: albino CF-1, ip; method in brief: as §4
Mus musculus [10] = assay: Protective index, ratio of TD50 for ip dosed albino CF1 mouse by rotarod test to ED50 for ip dosed albino CF1 mouse by subcutaneous metrazol seizures test; type: functional; method in brief: as §3
Rattus norvegicus [11] = assay: Neurotoxicity in pilocarpine-induced status epilepticus Sprague-Dawley albino rat model assessed as minimal motor impairment at 30 mg/kg, ip after 4 hrs by rotarod test; type: toxicity, organism-based; design: dose 30 mg/kg, route intraperitoneal; settings: in vivo; method in brief: as §2
Mus musculus [12] = assay: Anticonvulsant activity in albino CF1 mouse assessed as protection against subcutaneous metrazol-induced seizures at 300 mg/kg, ip after 4 hrs; type: functional, organism-based; design: dose 300 mg/kg; method in brief: as §1
[13] = Neurotoxicity in po dosed Sprague-Dawley albino rat assessed as minimal motor impairment by rotarod test; type: toxicity, organism-based; settings: in vivo
Method in brief: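 Rats dosed orally; 4 rats per time point after dosing. Neurotoxicity was scored as motor impairment or sedation and reported as number of animals affected over number tested.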

Rattus norvegicus [14] = assay: Anticonvulsant activity in po dosed Sprague-Dawley albino rat assessed as protection against subcutaneous metrazol-induced seizures; type: functional; method in brief: as §4
Rattus norvegicus [15] = assay: Anticonvulsant activity in Sprague-Dawley albino rat assessed as protection against maximal electroshock-induced seizures at 30 mg/kg, po after 4 hrs; type: functional, organism-based; design: dose 30 mg/kg
Method in brief: (§5)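 Rats dosed orally. Anti-MES protection was scored as animals protected over animals tested at each time after dosing. Neurotoxicity was scored as motor impairment or sedation, as animals affected over animals tested.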

Mus musculus [16] = assay: Anticonvulsant activity in albino CF1 mouse assessed as protection against maximal electroshock-induced seizures at 30 mg/kg, ip after 0.5 hrs; type: functional, organism-based; design: dose 30 mg/kg; method in brief: as §1
Rattus norvegicus [17] = assay: Anticonvulsant activity in Sprague-Dawley albino rat assessed as protection against maximal electroshock-induced seizures at 30 mg/kg, po after 30 mins; type: functional, organism-based; design: dose 30 mg/kg; method in brief: as §5
Mus musculus [18] = assay: Anticonvulsant activity in albino CF1 mouse assessed as protection against maximal electroshock-induced seizures at 100 mg/kg, ip after 4 hrs; type: functional, organism-based; design: dose 100 mg/kg; method in brief: as §1
Mus musculus [19] = assay: Neurotoxicity in albino CF1 mouse assessed as minimal motor impairment at 30 mg/kg, ip after 4 hrs by rotarod test; type: toxicity, organism-based; design: dose 30 mg/kg, route intraperitoneal; settings: in vivo; method in brief: as §1
Rattus norvegicus [20] = assay: Neurotoxicity in pilocarpine-induced status epilepticus Sprague-Dawley albino rat model assessed as minimal motor impairment at 100 mg/kg, ip after 1 hr by rotarod test; type: toxicity, organism-based; design: dose 100 mg/kg, route intraperitoneal; settings: in vivo
Mus musculus [21] = assay: Neurotoxicity in albino CF1 mouse assessed as minimal motor impairment at 100 mg/kg, ip after 0.5 hrs by rotarod test; type: toxicity, organism-based; design: dose 100 mg/kg, route intraperitoneal; settings: in vivo; method in brief: as §1
Rattus norvegicus [22] = assay: Anticonvulsant activity in Sprague-Dawley albino rat assessed as protection against pilocarpine-induced status epilepticus at 65 mg/kg, ip; type: functional, organism-based; design: dose 65 mg/kg
Method in brief: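 Pilocarpine status epilepticus model in rats. Number and severity of convulsive seizures were observed behaviourally.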

Rattus norvegicus [23] = assay: Ratio of ED50 for po dosed Sprague-Dawley albino rat to ED50 for ip dosed Sprague-Dawley albino rat by maximal electroshock-induced seizure test; type: functional
Mus musculus [24] = assay: Neurotoxicity in albino CF1 mouse assessed as minimal motor impairment at 100 mg/kg, ip after 4 hrs by rotarod test; type: toxicity, organism-based; design: dose 100 mg/kg, route intraperitoneal; settings: in vivo; method in brief: as §1
Mus musculus [25] = assay: Anticonvulsant activity in albino CF1 mouse assessed as protection against maximal electroshock-induced seizures at 300 mg/kg, ip after 0.5 hrs; type: functional, organism-based; design: dose 300 mg/kg; method in brief: as §1
Mus musculus [26] = assay: Anticonvulsant activity in ip dosed albino CF1 mouse assessed as protection against subcutaneous metrazol-induced seizures; type: functional; method in brief: as §4
Rattus norvegicus [27] = assay: Neurotoxicity in pilocarpine-induced status epilepticus Sprague-Dawley albino rat model assessed as minimal motor impairment at 30 mg/kg, ip after 2 hrs by rotarod test; type: toxicity, organism-based; design: dose 30 mg/kg, route intraperitoneal; settings: in vivo; method in brief: as §2
Rattus norvegicus [28] = assay: Neurotoxicity in pilocarpine-induced status epilepticus Sprague-Dawley albino rat model assessed as minimal motor impairment at 30 mg/kg, ip after 0.5 hrs by rotarod test; type: toxicity, organism-based; design: dose 30 mg/kg, route intraperitoneal; settings: in vivo; method in brief: as §2
Rattus norvegicus [29] = assay: Anticonvulsant activity in Sprague-Dawley albino rat assessed as protection against maximal electroshock-induced seizures at 30 mg/kg, po after 1 hr; type: functional, organism-based; design: dose 30 mg/kg; method in brief: as §5
Mus musculus [30] = assay: Protective index, ratio of TD50 for ip dosed albino CF1 mouse by rotarod test to ED50 for ip dosed albino CF1 mouse by maximal electroshock seizures test; type: functional; method in brief: as §3
Mus musculus [31] = assay: Anticonvulsant activity in albino CF1 mouse assessed as protection against maximal electroshock-induced seizures at 30 mg/kg, ip after 4 hrs; type: functional, organism-based; design: dose 30 mg/kg; method in brief: as §1
Rattus norvegicus [32] = assay: Anticonvulsant activity in po dosed Sprague-Dawley albino rat assessed as protection against maximal electroshock-induced seizures; type: functional; method in brief: as §4
Rattus norvegicus [33] = assay: Neurotoxicity in Sprague-Dawley albino rat assessed as minimal motor impairment at 30 mg/kg, po by rotarod test; type: toxicity, organism-based; design: dose 30 mg/kg, route oral; settings: in vivo; method in brief: as §5
Mus musculus [34] = assay: Anticonvulsant activity in albino CF1 mouse assessed as protection against subcutaneous metrazol-induced seizures at 300 mg/kg, ip after 0.5 hrs; type: functional, organism-based; design: dose 300 mg/kg; method in brief: as §1
[35] = Neurotoxicity in ip dosed albino CF1 mouse assessed as minimal motor impairment by rotarod test; type: toxicity, organism-based; settings: in vivo; method in brief: as §4
Rattus norvegicus [36] = assay: Neurotoxicity in pilocarpine-induced status epilepticus Sprague-Dawley albino rat model assessed as minimal motor impairment at 100 mg/kg, ip after 2 hrs by rotarod test; type: toxicity, organism-based; design: dose 100 mg/kg, route intraperitoneal; settings: in vivo
Mus musculus [37] = assay: Anticonvulsant activity in albino CF1 mouse assessed as protection against subcutaneous metrazol-induced seizures at 100 mg/kg, ip after 0.5 hrs; type: functional, organism-based; design: dose 100 mg/kg; method in brief: as §1
Rattus norvegicus [38] = assay: Anticonvulsant activity in ip dosed Sprague-Dawley albino rat assessed as protection against maximal electroshock-induced seizures; type: functional; method in brief: as §4
Rattus norvegicus [39] = assay: Anticonvulsant activity in ip dosed Sprague-Dawley albino rat assessed as protection against subcutaneous metrazol-induced seizures; type: functional; method in brief: as §4

**Q.** Which results are given for `CCC(COC(N)=O)C(C)C` (racemic)?
**A.** Activity (Mus musculus [1]): inactive; Activity (Mus musculus [2]): inactive; Activity (Mus musculus [3]): Toxic; Activity (Rattus norvegicus [4]): Non-toxic; Activity (Mus musculus [5]): inactive; Activity (Mus musculus [6]): Non-toxic; Ratio TD50/ED50 (Rattus norvegicus [7]): 7.8; TD50 [8]: 58 mg/kg; ED50 (Mus musculus [9]): 33 mg/kg; Ratio TD50/ED50 (Mus musculus [10]): 2.9; Activity (Rattus norvegicus [11]): Non-toxic; Activity (Mus musculus [12]): inactive; TD50 [13]: > 500 mg/kg; ED50 (Rattus norvegicus [14]): 35 mg/kg; Activity (Rattus norvegicus [15]): inactive; Activity (Mus musculus [16]): inactive; Activity (Rattus norvegicus [17]): inactive; Activity (Mus musculus [18]): inactive; Activity (Mus musculus [19]): Non-toxic; Activity (Rattus norvegicus [20]): Non-toxic; Activity (Mus musculus [21]): Non-toxic; Activity (Rattus norvegicus [22]): Active; Ratio ED50 (Rattus norvegicus [23]): 4; Activity (Mus musculus [24]): Non-toxic; Activity (Mus musculus [25]): Active; ED50 (Mus musculus [26]): 120 mg/kg; Activity (Rattus norvegicus [27]): Non-toxic; Activity (Rattus norvegicus [28]): Non-toxic; Activity (Rattus norvegicus [29]): inactive; Ratio TD50/ED50 (Mus musculus [30]): 1.5; Activity (Mus musculus [31]): inactive; ED50 (Rattus norvegicus [32]): 64 mg/kg; Activity (Rattus norvegicus [33]): Non-toxic; Activity (Mus musculus [34]): Active; TD50 [35]: 157 mg/kg; Activity (Rattus norvegicus [36]): Non-toxic; Activity (Mus musculus [37]): inactive; ED50 (Rattus norvegicus [38]): 16 mg/kg; ED50 (Rattus norvegicus [39]): 19 mg/kg
